Test system: U2OS
Assay: Multiplex assay against U2OS
Format: toxicity, cell-based
Conditions: human
Procedure, shortened: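 Phenotypes for tubulin, mitochondrial mass and membrane permeability are expressed as per cents of healthy-nucleus cells. Cells were stained live at seeding with Hoechst33342, BioTracker Green Microtubule Cytoskeleton Dye, MitoTracker Red and Annexin V Alexa Fluor 680, then imaged after compound addition on a CQ1 microscope at 37°C and 5% CO2. Machine-learning gating in CellPathfinder separated Hoechst high-intensity objects from normal cells, divided normal cells by nuclear state (healthy, pyknosed, fragmented) and divided pyknosed cells into mitotic or apoptotic.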

[1] = 12 h, 1 µM, compound concentration 1 uM, replicate 1
[2] = 12 h, 1 µM, compound concentration 1 uM, replicate 2
[3] = 12 h, 10 µM, compound concentration 10 uM, replicate 1
[4] = 12 h, 10 µM, compound concentration 10 uM, replicate 2
[5] = 24 h, 1 µM, compound concentration 1 uM, replicate 1
[6] = 24 h, 1 µM, compound concentration 1 uM, replicate 2
[7] = 24 h, 10 µM, compound concentration 10 uM, replicate 1
[8] = 24 h, 10 µM, compound concentration 10 uM, replicate 2
[9] = 48 h, 1 µM, compound concentration 1 uM, replicate 1
[10] = 48 h, 1 µM, compound concentration 1 uM, replicate 2
[11] = 48 h, 10 µM, compound concentration 10 uM, replicate 1
[12] = 48 h, 10 µM, compound concentration 10 uM, replicate 2

CN(C)C/C=C/C(=O)Nc1ccc(C(=O)N2CCCC(Nc3ncc(Cl)c(-c4c[nH]c5ccccc45)n3)C2)cc1 (configuration not stated)
Population Apoptotic (%) [1]: 77%
Population Fragmented Nuclei (%) [1]: 31%
Population Healthy Nuclei (%) [1]: 60%
Population Hoechst High Intensity Objects (%) [1]: 2%
Population Membrane Permeable-Phenotype (%) [1]: 5%
Population Mitochondria Different-Phenotype (%) [1]: 3%
Population Mitotic Cells (%) [1]: 22%
Population Normal (%) [1]: 97%
Population Pyknosed Nuclei (%) [1]: 8%
Population Tubulin-Different-Phenotype (%) [1]: 4%
Total Cell Count [1]: 228
Population Apoptotic (%) [2]: 83%
Population Fragmented Nuclei (%) [2]: 18%
Population Healthy Nuclei (%) [2]: 77%
Population Hoechst High Intensity Objects (%) [2]: 0%
Population Membrane Permeable-Phenotype (%) [2]: 6%
Population Mitochondria Different-Phenotype (%) [2]: 5%
Population Mitotic Cells (%) [2]: 16%
Population Normal (%) [2]: 99%
Population Pyknosed Nuclei (%) [2]: 4%
Population Tubulin-Different-Phenotype (%) [2]: 8%
Total Cell Count [2]: 139
Population Apoptotic (%) [3]: 80%
Population Fragmented Nuclei (%) [3]: 31%
Population Healthy Nuclei (%) [3]: 47%
Population Hoechst High Intensity Objects (%) [3]: 5%
Population Membrane Permeable-Phenotype (%) [3]: 33%
Population Mitochondria Different-Phenotype (%) [3]: 40%
Population Mitotic Cells (%) [3]: 20%
Population Normal (%) [3]: 94%
Population Pyknosed Nuclei (%) [3]: 20%
Population Tubulin-Different-Phenotype (%) [3]: 49%
Total Cell Count [3]: 233
Population Apoptotic (%) [4]: 75%
Population Fragmented Nuclei (%) [4]: 25%
Population Healthy Nuclei (%) [4]: 54%
Population Hoechst High Intensity Objects (%) [4]: 2%
Population Membrane Permeable-Phenotype (%) [4]: 23%
Population Mitochondria Different-Phenotype (%) [4]: 42%
Population Mitotic Cells (%) [4]: 25%
Population Normal (%) [4]: 97%
Population Tubulin-Different-Phenotype (%) [4]: 37%
Total Cell Count [4]: 121
Population Apoptotic (%) [5]: 93%
Population Fragmented Nuclei (%) [5]: 34%
Population Healthy Nuclei (%) [5]: 53%
Population Hoechst High Intensity Objects (%) [5]: 2%
Population Membrane Permeable-Phenotype (%) [5]: 7%
Population Mitochondria Different-Phenotype (%) [5]: 2%
Population Mitotic Cells (%) [5]: 6%
Population Normal (%) [5]: 97%
Population Pyknosed Nuclei (%) [5]: 11%
Population Tubulin-Different-Phenotype (%) [5]: 6%
Total Cell Count [5]: 271
Population Apoptotic (%) [6]: 100%
Population Fragmented Nuclei (%) [6]: 21%
Population Healthy Nuclei (%) [6]: 67%
Population Hoechst High Intensity Objects (%) [6]: 0%
Population Membrane Permeable-Phenotype (%) [6]: 8%
Population Mitotic Cells (%) [6]: 0%
Population Normal (%) [6]: 99%
Population Tubulin-Different-Phenotype (%) [6]: 5%
Total Cell Count [6]: 164
Population Apoptotic (%) [7]: 87%
Population Fragmented Nuclei (%) [7]: 39%
Population Healthy Nuclei (%) [7]: 35%
Population Hoechst High Intensity Objects (%) [7]: 9%
Population Membrane Permeable-Phenotype (%) [7]: 22%
Population Mitochondria Different-Phenotype (%) [7]: 33%
Population Mitotic Cells (%) [7]: 12%
Population Normal (%) [7]: 90%
Population Pyknosed Nuclei (%) [7]: 25%
Population Tubulin-Different-Phenotype (%) [7]: 29%
Total Cell Count [7]: 239
Population Apoptotic (%) [8]: 97%
Population Fragmented Nuclei (%) [8]: 31%
Population Hoechst High Intensity Objects (%) [8]: 5%
Population Membrane Permeable-Phenotype (%) [8]: 21%
Population Mitochondria Different-Phenotype (%) [8]: 28%
Population Mitotic Cells (%) [8]: 2%
Population Normal (%) [8]: 94%
Population Pyknosed Nuclei (%) [8]: 32%
Population Tubulin-Different-Phenotype (%) [8]: 17%
Total Cell Count [8]: 135
Population Apoptotic (%) [9]: 94%
Population Fragmented Nuclei (%) [9]: 29%
Population Healthy Nuclei (%) [9]: 60%
Population Hoechst High Intensity Objects (%) [9]: 3%
Population Membrane Permeable-Phenotype (%) [9]: 10%
Population Mitochondria Different-Phenotype (%) [9]: 3%
Population Mitotic Cells (%) [9]: 5%
Population Normal (%) [9]: 96%
Population Pyknosed Nuclei (%) [9]: 10%
Population Tubulin-Different-Phenotype (%) [9]: 5%
Total Cell Count [9]: 339
Population Apoptotic (%) [10]: 96%
Population Fragmented Nuclei (%) [10]: 10%
Population Healthy Nuclei (%) [10]: 77%
Population Membrane Permeable-Phenotype (%) [10]: 3%
Population Mitotic Cells (%) [10]: 3%
Population Pyknosed Nuclei (%) [10]: 12%
Population Tubulin-Different-Phenotype (%) [10]: 3%
Total Cell Count [10]: 221
Population Apoptotic (%) [11]: 100%
Population Fragmented Nuclei (%) [11]: 50%
Population Healthy Nuclei (%) [11]: 17%
Population Hoechst High Intensity Objects (%) [11]: 15%
Population Membrane Permeable-Phenotype (%) [11]: 47%
Population Mitochondria Different-Phenotype (%) [11]: 27%
Population Mitotic Cells (%) [11]: 0%
Population Normal (%) [11]: 84%
Population Pyknosed Nuclei (%) [11]: 32%
Population Tubulin-Different-Phenotype (%) [11]: 38%
Total Cell Count [11]: 251
Population Healthy Nuclei (%) [12]: 18%
Population Hoechst High Intensity Objects (%) [12]: 9%
Population Membrane Permeable-Phenotype (%) [12]: 26%
Population Mitochondria Different-Phenotype (%) [12]: 19%
Population Normal (%) [12]: 90%
Population Pyknosed Nuclei (%) [12]: 31%
Population Tubulin-Different-Phenotype (%) [12]: 23%
Total Cell Count [12]: 157

— ChEMBL document CHEMBL5058577, “EUbOPEN Chemogenomics Library 2 (Multiplex)” (2022)
